Bioassay records from PubChem.
RGS4 inh – human RGS4 inhibition; B-score at 10 µM; 310,000 tested, 0.45% active; HEK293 M3R/RGS4 inducible, Fluo-4 calcium flux; stronger effect = higher value; triggered by carbachol at its EC20; P49798;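 active means B-score, a plate-corrected calcium signal, over three deviations above library mean, with baseline fluorescence within five deviations of library mean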;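 further: RGS4 expression induced by doxycycline in cells with stable M3 receptor; B-score is computed from the integrated fluorescence ratio over baseline after carbachol; higher B-score means a larger calcium signal and so more RGS4 inhibition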
Target sequence (P49798 whole entry, looked up): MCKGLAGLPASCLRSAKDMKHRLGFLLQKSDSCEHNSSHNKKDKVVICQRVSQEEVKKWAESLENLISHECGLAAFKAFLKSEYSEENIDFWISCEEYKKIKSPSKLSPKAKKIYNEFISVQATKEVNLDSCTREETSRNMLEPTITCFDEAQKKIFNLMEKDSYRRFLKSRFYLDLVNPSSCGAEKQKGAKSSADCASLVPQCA
MrgX1 antag – antagonists of human MrgX1 receptor; Q96LB2; MRGX1-HEK293 calcium flux, Fluo-4, BAM8-22 antagonism; stronger effect = lower value; B-score at 10 µM; 310,000 tested, 1.3% active;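 active means calcium-response B-score plate-corrected more than 3 library SD below zero, starting fluorescence within 5 deviations, no agonist response on first addition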;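 further: peak minus trough fluorescence over baseline after final BAM8-22 challenge near maximal dose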
Target sequence (Q96LB2 whole entry, looked up): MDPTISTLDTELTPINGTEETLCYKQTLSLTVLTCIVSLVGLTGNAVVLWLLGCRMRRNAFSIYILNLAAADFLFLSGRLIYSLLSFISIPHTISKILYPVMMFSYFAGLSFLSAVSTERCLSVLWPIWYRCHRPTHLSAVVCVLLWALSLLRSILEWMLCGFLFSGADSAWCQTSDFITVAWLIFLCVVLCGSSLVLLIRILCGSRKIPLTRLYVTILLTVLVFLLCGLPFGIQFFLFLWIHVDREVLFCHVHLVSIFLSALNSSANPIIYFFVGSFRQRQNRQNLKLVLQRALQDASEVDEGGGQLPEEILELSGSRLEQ
RGS4 act – potentiators or activators of RGS4. HEK293 M3R/inducible RGS4, carbachol calcium flux Fluo4; stronger effect = lower value. AID 463111. 310,000 tested, 0.92% active. B-score at 10 µM;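 active means B-score of the integrated calcium signal more than 4 SD below the library mean, with starting fluorescence not abnormally high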;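 further: negative B-score means reduced calcium response which marks RGS4 activation or potentiation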
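System: HEK293 FlpIn-TREx cells, stable M3R, doxycycline-inducible RGS4. Timing: overnight RGS4 induction, 30 min dye load 37 °C, 20 min compound RT. Also added: carbachol, ECmax concentration. Measured by: Fluo4 fluorescence kinetic imaging of calcium. Evaluation: integrated calcium ratio converted to B score.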
MrgX1 ag – activates human MrgX1 receptor signaling. Q96LB2. MrgX1-HEK293 cells, Fluo-4 calcium fluorescence, agonist mode; stronger effect = higher value. B-score at 10 µM. 310,000 tested, 0.44% active. AID 588627;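 active means calcium response B-score plate-corrected fluorescence ratio at least 3 library SD, with starting fluorescence B-score inside 5 SD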
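Material: MrgX1-expressing HEK293 cells / Dosing: compound as first of three additions / Incubation: overnight seeding, then 1 h dark dye loading / Signal: Fluo-4 NW calcium fluorescence / Evaluation: B-scored fluorescence response ratio / Benchmarks: positive and negative control wells on each plate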
MrgX1 PAM – human MrgX1 positive allosteric modulation, primary screen; MrgX1-HEK293, Fluo-4 calcium flux, FDSS; stronger effect = higher value; Q96LB2; B-score at 10 µM; 310,000 tested, 0.63% active;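 active means plate-corrected calcium response at least 3 library SD above typical, normal starting fluorescence, not activating the receptor alone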;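 further: compound read alongside a low EC10 to EC30 dose of BAM8-22 agonist; peak minus trough fluorescence over baseline measured at the second addition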
RGS4 inh valid – RGS4 inhibitor validation; AID 492999; calcium response, % at 10 µM; 1,700 tested, 65% active; HEK293 M3R/RGS4, carbachol calcium Fluo-4 fluorescence; carbachol added at its EC20; 0 = buffer wells, 100 = carbachol control; shares compounds with RGS4 inh;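 active means duplicate-averaged calcium response above the buffer-only control mean plus 5 SD of those controls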;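 further: integrated fluorescence ratio F max minus min over baseline F0; higher response in RGS4-induced cells means RGS4 inhibition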
M3R Ca ctr – checks RGS4 inhibitor effects in non-induced HEK293 M3R cells; shares compounds with RGS4 inh; carbachol calcium Fluo-4; submaximal (EC20) carbachol stimulus; buffer wells 0%, carbachol control wells 100%; activity (percent), % at 10 µM; 1,900 tested, 20% active; AID 493000; call rule not given here;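 further: RGS4 induction absent so cells express M3R without RGS4; higher means more calcium signal and flags a non-specific hit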
M3R basal Ca ctr – signal in non-induced cells without carbachol, RGS4 inhibitor counter-screen; shares compounds with RGS4 inh; HEK293 M3R/RGS4 non-induced, Fluo-4 calcium, no carbachol; normalised: buffer wells 0%, carbachol wells 100%; calcium response (agonist-mode artifact), % at 10 µM; 1,900 tested, 22% active; AID 493001;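 active means duplicate-averaged calcium rise in uninduced cells above buffer wells' mean plus 5 SD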
Starred values were filed as active, the others as inactive; i = inactive; . = no result given. This is a sample that favours compounds with a hit; in the whole collection about 3.5% have one here.

SMILES	RGS4 inh	MrgX1 antag	RGS4 act	MrgX1 ag	MrgX1 PAM	RGS4 inh valid	M3R Ca ctr	M3R basal Ca ctr
O=C(CCC(=O)N1CCN(c2ccccc2F)CC1)c1ccc(F)cc1	i	i	i	i	i	.	.	.
C=C(C)C1(O)OC(=O)C=C1OC (stereo not drawn)	7.8*	i	i	i	i	9.0%*	i	i
COc1ccc(OCC(=O)N/N=C2\CCc3ccccc32)cc1	i	i	i	i	i	.	.	.
O=c1/c(=C\c2cccc(O)c2)sc2nc(-c3ccccc3)c(-c3ccccc3)n12	i	i	i	i	i	.	.	.
CCOC(=O)/C(C#N)=C/c1cn(CCC(=O)O)nc1-c1cccc(Br)c1	i	i	i	i	i	.	i	i
c1coc(C2=Nc3cccc4cccc(c34)N2)c1	13*	i	i	i	i	30%*	i	i
CCSc1nsc(NC(=O)Nc2ccc(F)cc2F)n1	i	i	i	i	i	.	.	.
O=C(NCc1ccco1)c1cc2nc(-c3ccc4c(c3)OCO4)cc(C(F)(F)F)n2n1	4.7*	i	i	i	i	i	i	16%*
CC1=NOC(=O)/C1=C/c1ccc(O)cc1	5.8*	i	i	i	i	12%*	i	i
Cc1cc2cc(CCNC(=O)c3ccc(Br)o3)c(=O)[nH]c2cc1C	i	i	i	i	i	.	.	.
COC(=O)c1ccc(N2CCCCC2)c(NC(=O)c2ccco2)c1	i	i	i	i	i	.	.	.
CCCOc1ccc(N2C(=O)CC(S/C(N)=N/N=C(\C)c3cccs3)C2=O)cc1 (stereo not drawn)	i	i	i	i	i	.	i	i
CCCC(C)NC(=O)c1ccc(F)cc1 (stereo not drawn)	i	i	i	i	i	.	.	.
COc1cc(/C=C2\C(=N)N3N=C(S(C)(=O)=O)SC3=NC2=O)cc(OC)c1OCCOc1ccc(C)cc1	i	i	i	i	i	.	.	.
CCc1ccc(CNC(=O)CCS(=O)(=O)Cc2ccc(C)cc2)cc1	i	i	i	i	i	.	.	.
Cc1cccc(C)c1NC(=S)N(c1ccccc1)C(C)C	i	i	i	i	i	.	.	.
CCOC(=O)C1(CCOC)CCN(Cc2cnc(-c3cccc(C)c3)nc2)CC1	i	i	i	i	i	.	.	.
O=C(Nc1cccc(N2C(=O)C=CC2=O)c1)c1cccs1	21*	i	i	35*	i	33%*	i	48%*
O=C(CN1C(=O)S/C(=C\C=C\c2ccccc2)C1=O)Nc1ccc(O)cc1	i	i	i	i	i	i	i	7.5%*
N#CC1=C2N=C(N)c3ccccc3N2C2=C(C(=O)CCC2)C1c1cccc(Cl)c1 (stereo not drawn)	i	i	i	i	i	.	38%*	28%*
COc1ccc(C)cc1S(=O)(=O)N1CCN(C(=O)c2ncoc2-c2ccccc2F)CC1	i	i	i	i	i	.	.	.
O=C(OCc1nc2scc(-c3ccccc3)c2c(=O)[nH]1)c1cc(Cl)ccc1[N+](=O)[O-]	6.2*	i	i	i	i	24%*	i	i
COc1cccc(/C=C2/C(=O)NN(c3ccc(F)cc3)C2=O)c1	i	i	i	i	i	.	i	i
CCN(CC)C(=O)Cn1c(=O)n(CC(=O)N2CCCCC2)c(=O)c2sccc21	17*	i	i	i	i	i	i	i
CSc1ccc(S(=O)(=O)N2CCC(C(=O)N3CCc4ccccc4C3)CC2)cc1	i	i	i	i	i	.	.	.
SMILES	RGS4 inh	MrgX1 antag	RGS4 act	MrgX1 ag	MrgX1 PAM	RGS4 inh valid	M3R Ca ctr	M3R basal Ca ctr
c1ccc(Oc2cc(-c3ccccc3)nc(-c3ccccc3)n2)cc1	i	i	i	i	i	.	.	.
O=C(c1ccc(COCC(F)(F)F)o1)N1CCCC1	5.9*	i	i	i	i	i	i	i
Cc1cccn2c(=O)c(C=NCCO)c(Nc3ccc(Cl)cc3)nc12	7.5*	i	i	i	i	12%*	i	i
CC(C)(O)C#Cc1ccc(C(=O)N2CCC(C(N)=O)(N3CCCCC3)CC2)o1	i	.	i	.	.	.	.	.
O=C(O)CCCN1C(=O)/C(=C\c2ccc(-c3nc4ccccc4s3)o2)SC1=S	21*	-8*	-7.9*	i	i	14%*	i	126%*
O=C(NNc1ccccc1)Nc1ccccc1F	i	i	i	i	i	.	.	.
CC[n+]1c(/C=C/N(C)c2ccccc2)oc2ccccc21	i	i	i	i	i	.	.	.
OCC1OC(n2cnc3c(NC4CCCCC4)ncnc32)C(O)C1O (stereo not drawn)	i	i	i	i	i	.	48%*	i
Nc1ncnc2c1ncn2[C@H]1C[C@H](O)[C@@H](COP(=O)(O)O)O1	i	i	i	i	i	.	.	.
CCNC(=S)NNC(=O)C(c1ccccc1)c1ccccc1	i	i	i	i	i	.	.	.
CC1(C)CC(=O)C=C(C(=O)N2CCCC(C(=O)c3cccc(C(F)(F)F)c3)C2)O1 (stereo not drawn)	i	i	i	i	i	.	.	.
Cc1ccc(NC(=S)NCC(C)CSc2ccc(Cl)cc2)cc1 (stereo not drawn)	i	i	i	i	i	.	.	.
CC1=NN(c2cccc(C(=O)O)c2)C(=O)/C1=C\C=C/c1ccccc1	34*	.	i	.	.	80%*	59%*	i
O=C(CNS(=O)(=O)c1ccccc1)NCC(=O)N1CCCCC1	i	i	i	i	i	.	.	.
